Compounds with a hit are over-represented: about 2.3% of the library has one in this group of screens.
TRPC4 inh: inhibitors of mouse TRPC4 channel, primary screen, Fluo4 calcium, HEK293 TRPC4beta/mu-opioid cells; actives 0.39% (n = 300,000); DAMGO-evoked Fluo4 calcium flux; active compounds read low; B-score at 10 µM; Short transient receptor potential channel 4 (Mus musculus), Q9QUQ5; AID 2247, 2010;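 active = B-score over 3 SD under the library average, no early fluorescence shift, positive overall ratio signal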
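Material: HEK293 cells with stable TRPC4beta plus mu-opioid receptor expression / Probe or stimulus: DAMGO in two steps, submaximal then maximal / Compound: single concentration per test compound / Technique: kinetic Fluo4 fluorescence imaging of calcium influx / Read-out: per-well B score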
TRPC6 inhibitor: mouse TRPC6 channel inhibitors, primary screen, cell-based, HEK293, membrane potential dye. ACh-evoked depolarization; active compounds read low. B-score at 10 µM. actives 1.1% (n = 310,000). AID 2553, 2010;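 active = B-score under library mean minus 3 SD, initial fluorescence not abnormally high, positive integrated signal ratio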;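 also: B-score derived from integrated fluorescence ratio over the kinetic read; more negative B-score means stronger inhibition of depolarization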
TRPC6 activator: mouse TRPC6 channel activators, primary screen, cell-based, HEK293, membrane potential dye. Short transient receptor potential channel 6 (Mus musculus), Q61143. HEK293-TRPC6 membrane potential dye fluorescence; active compounds read high. B-score at 10 µM. actives 0.13% (n = 310,000). AID 2550, 2010;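 active = B-score of the integrated fluorescence ratio above library mean plus 3 SD, and starting fluorescence ratio within library mean plus 5 SD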;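 also: higher score means more depolarization so channel activation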
TRPC4 PAM: positive allosteric modulators of TRPC4, primary screen, cell-based, mouse TRPC4beta, HEK293 mu-opioid, Fluo-4 calcium | Short transient receptor potential channel 4 (Mus musculus), Q9QUQ5 | DAMGO EC20, Fluo-4 Ca2+ flux; active compounds read high | B-score at 10 µM | actives 0.42% (n = 310,000);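 active = B-score of calcium response area above 5 SD of library B-scores, with initial fluorescence ratio within 5 SD of library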;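 also: B-score of integrated fluorescence ratio over time as area under calcium response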
TRPC4 act: activators of mouse TRPC4 channel, primary screen, Fluo4 calcium, HEK293 TRPC4beta/mu-opioid cells | Fluo4 calcium fluorescence; active compounds read high | B-score at 10 µM | actives 0.49% (n = 310,000);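 active = B-score above 5 SD of library B-scores, and initial fluorescence ratio not above library mean plus 5 SD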;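 also: positive B-score marks a calcium rise read as TRPC4 activation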
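Material: HEK293 stable line with TRPC4beta plus mu-opioid receptor; technique: Fluo4 calcium-sensitive dye fluorescence, kinetic, 1 Hz baseline; timing: Fluo4 dye loading 45 min at room temperature, 110 s recording; controls: assay buffer as low control, maximal DAMGO as high control; read-out: integrated baseline-normalised fluorescence ratio, converted to per-well B score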
TRPC4 sel inh 2: second check of whether TRPC6 inhibitors also affect mouse TRPC4. shares compounds with TRPC6 inhibitor. HEK293 TRPC4/MOR, membrane potential dye fluorescence; channel activated by saturating DAMGO dose. inhibition, % at 10 µM. actives 42% (n = 920). AID 2776;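 active = compounds whose fluorescence signal differed from control wells by over 3 SD, either direction, in both duplicate plates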
TRPC4 spec: mouse TRPC4 modulation by TRPC6 hits, confirmation, selectivity assay for TRPC6 inhibitor project, cell-based, HEK293 TRPC4/mu-opioid, membrane potential dye | shares compounds with TRPC6 inhibitor | membrane potential fluorescence | activity change, negative = inhibition, % at 10 µM | actives 61% (n = 920);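 active = rise or fall in signal beyond 3 SD of buffer-only wells in both replicate plates, either sign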;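 also: integrated kinetic ratio of fluorescence range over baseline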
HEK293 MPD ctr 2-1: nonspecific membrane potential effects, parental HEK293, confirmation, counter-screen for TRPC6 inhibitor project, cell-based, second counter screen. shares compounds with TRPC6 inhibitor. parental HEK293 membrane potential dye fluorescence; maximal acetylcholine challenge after compound addition. signal change vs control, % at 10 µM. actives 31% (n = 920);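 active = membrane potential signal moving either way by over 3 SD of the maximum-effect control, in both duplicate plates, meaning non-specific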
HEK293 MPD ctr-1: membrane potential modulation in parental HEK293, confirmation, counter-screen for TRPC6 inhibitor project, cell-based | shares compounds with TRPC6 inhibitor | parental HEK293 membrane potential dye fluorescence | membrane potential signal change, % at 10 µM | actives 60% (n = 920) | AID 2780, 2010;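 active = membrane potential signal shifting up or down by more than 3 SD of buffer-only wells, on both duplicate plates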
HEK293 MPD ctr-2: parental HEK293 membrane potential modulation, confirmation, counter-screen for TRPC6 modulator project, cell-based. shares compounds with TRPC6 inhibitor. AID 488924, 2010. actives 51% (n = 2,400). membrane potential signal change, % at 10 µM. membrane potential dye fluorescence;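 active = membrane potential signal moves up or down beyond 5 SD from buffer-only wells, on both duplicate plates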
HEK293 MPD ctr 2-2: second check of TRPC6 modulator effects in parental HEK293 cells. membrane potential dye fluorescence; after compound, maximal acetylcholine stimulation. AID 488926. inhibition, % at 10 µM. shares compounds with TRPC6 inhibitor. actives 14% (n = 2,400);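 active = membrane potential signal drops by more than 5 SD from the mean control signal, in both duplicate plates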;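 also: plate controls were acetylcholine ECmax control wells for no effect and buffer only wells for full effect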
TRPC4/MOR mod: TRPC4 modulation by TRPC6 hit compounds, confirmation, selectivity assay for TRPC6 modulator project, cell-based, HEK293 TRPC4/mu-opioid, membrane potential dye, mouse; shares compounds with TRPC6 inhibitor; membrane potential fluorescence; percent change from control (negative = decrease, positive = increase), % at 10 µM; actives 69% (n = 2,400);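 active = membrane potential signal moved up or down beyond 5 SD of buffer control wells, in both duplicate plates, actives on both sides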;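 also: plate controls were assay buffer wells for no effect and DAMGO maximal-effect wells for full effect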
TRPC4/MOR inh 2: second selectivity test of TRPC6 modulators against mouse TRPC4 | shares compounds with TRPC6 inhibitor | HEK293 TRPC4/mu-opioid, membrane potential dye fluorescence; stimulated with maximal-effect DAMGO | inhibition, % at 10 µM | actives 55% (n = 2,400) | AID 488928;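 active = drop in membrane potential signal beyond 5 SD of the control wells in both duplicate plates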;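 also: TRPC4 counter screen for TRPC6 hits run under conditions tuned for TRPC6 not TRPC4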
TRPC6 block conf: mouse TRPC6 channel inhibitors, confirmation, HEK293 cells, membrane potential dye, duplicate | AID 488960, 2010 | ACh-evoked depolarization | actives 43% (n = 3,300) | inhibition, % at 10 µM | shares compounds with TRPC6 inhibitor;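 active = fluorescence ratio falls more than 5 SD below the full-stimulation control mean, in both duplicate runs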;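 also: integrated fluorescence ratio of peak minus minimum over baseline after agonist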
TRPC6 act confirm: mouse TRPC6 channel activators, confirmation, HEK293 cells, membrane potential dye, duplicate; shares compounds with TRPC6 inhibitor; HEK293-TRPC6 membrane potential dye fluorescence, FDSS; activation, % at 10 µM; actives 11% (n = 2,800);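 active = ratio signal rise beyond 5 SD above unstimulated control wells' mean, seen in both duplicate runs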;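 also: plate controls were buffer EC0 wells for no effect and acetylcholine ECmax response for full effect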
The depositor's hits bear a star; i = inactive; / = no result given.

SMILES	TRPC4 inh	TRPC6 inhibitor	TRPC6 activator	TRPC4 PAM	TRPC4 act	HEK293 MPD ctr-2	HEK293 MPD ctr 2-2	TRPC4/MOR mod	TRPC4/MOR inh 2	TRPC6 block conf	TRPC6 act confirm	others
O=C(Nc1ccc(Cl)c(Cl)c1)c1ccc(Cl)c(Cl)c1	i	i	i	i	i	/	/	/	/	/	/
CCN1CCN(c2nn3c(=O)c4ccccc4nc3c3ccccc23)CC1	i	-5.3*	i	i	i	i	i	i	52%*	42%*	i
Cc1cc(C)c2nc3nc(C)c(C)cc3c(N)c2c1	i	-5.8*	i	i	i	i	i	-25%*	34%*	59%*	i
Brc1ccc(N/N=C(/N=Nc2nn[nH]n2)c2ccccc2)cc1	-6*	-11*	i	i	i	-256%*	i	-44%*	91%*	65%*	i
C=CCNc1nc(Cl)nc(Nc2cc(Cl)ccc2OC)n1	i	i	i	i	i	/	/	/	/	/	/
CN1Cc2sc(NC(=S)NC(=O)c3ccccc3)c(C#N)c2CC1(C)C	i	-5.2*	21*	i	i	168%*	i	24%*	i	i	40%*
Cc1cccc(NC(=O)COc2ccccc2C(=O)NC(C)c2ccccc2)c1 (stereo not given)	i	i	i	i	i	/	/	/	/	/	/
C=COc1ccc(N2C(=O)c3ccccc3OC2C)cc1 (stereo not given)	i	i	i	i	i	/	/	/	/	/	/
Oc1sc(C=Nc2ccccc2)c2ccccc12	i	i	13*	i	i	322%*	i	139%*	46%*	i	i
COC(=O)c1ccc2c(c1)C(C)(C)C(/C=C/c1ccc(OC)c(OC)c1OC)=[N+]2C	i	-9.6*	i	i	i	-179%*	88%*	-190%*	56%*	72%*	i
CC(C)(C)CN1CCNC[C@H]1Cc1cccc2ccccc12	i	i	i	i	i	/	/	/	/	/	/
c1csc(C2Nc3ccccc3-c3nc4ccccc4n32)c1 (stereo not given)	i	-6.6*	i	i	i	/	/	/	/	i	i	TRPC4 sel inh 2=i;TRPC4 spec=9.1%*;HEK293 MPD ctr 2-1=i;HEK293 MPD ctr-1=2.3%*
COc1ccc(OCC(O)CN2CCC(CN3C(=O)c4cccc5cccc(c45)C3=O)CC2)cc1 (stereo not given)	i	i	i	i	i	/	/	/	/	/	/
c1cnc2ccc(C(c3nnnn3C3CCCCC3)N3CCCCC3)cc2c1 (stereo not given)	i	-5.9*	i	i	i	149%*	i	35%*	30%*	54%*	/
CS(=O)(=O)N(CC(=O)NCc1ccccc1Cl)C1CCCCC1	i	-6.5*	i	i	i	134%*	i	22%*	i	i	/
COc1ccc(OC)c(CNc2ncc(-c3cccc([N+](=O)[O-])c3)n2C)c1	i	i	i	i	i	/	/	/	/	/	/
CCN(CC)CCCNc1nc(-n2nc(C)cc2C)nc2sc3c(c12)CC(C)(C)OC3	i	-10*	i	i	i	/	/	/	/	57%*	i	TRPC4 sel inh 2=i;TRPC4 spec=-11%*;HEK293 MPD ctr 2-1=i;HEK293 MPD ctr-1=-204%*
CCOC(=O)C1=C(C)OC(N)=C(C#N)C1c1cc2c(cc1Br)OCO2 (stereo not given)	i	-5.2*	i	i	i	i	i	i	i	i	i
CCCn1nc([N+](=O)[O-])c(C(C#N)c2nc3ccccc3s2)c(Cl)c1=O (stereo not given)	i	-13*	i	i	i	-210%*	i	-36%*	83%*	66%*	i
O=c1cc(CNc2ccc(Br)cc2)nc2sccn12	i	-7*	i	i	i	i	i	i	i	i	i
CS(=O)(=O)N(CC(=O)Nc1ccc2c(c1)OCO2)Cc1ccccc1	i	i	i	i	i	/	/	/	/	/	/
CC(O)CN=c1cc(-c2ccccc2)oc2ccc(Cl)cc12 (stereo not given)	i	-7.3*	i	i	i	-134%*	i	-28%*	37%*	58%*	i
COc1cccc(/C=C2\SC(=S)N(CCCC(=O)N(CCO)c3ccccc3)C2=O)c1	i	i	i	i	i	/	/	/	/	/	/
COc1ccc(C2=Nn3c([n+](C)c4ccccc43)SC2)cc1	i	-7.1*	i	i	i	/	/	/	/	109%*	i	TRPC4 sel inh 2=66%*;TRPC4 spec=-20%*;HEK293 MPD ctr 2-1=-36%*;HEK293 MPD ctr-1=-338%*
